# Published values of several laboratories.
# Protocols differ between the studies behind these lines.
Structure (SMILES),target or system,test,test system,setting,endpoint,value
CCCCCCCCCCCCCCCCCCOc1cccc(CC(=O)OCC[N+]2(C)CCCC2)c1,HOP-92,"cell growth or viability, SRB",,10 µM,inhibition,30%
Cc1ccc2[nH]nc(-c3nnc(Nc4ccc(O)cc4)s3)c2c1,Staphylococcus epidermidis,microbial growth,ATCC12228,,MIC,140 mg/L
Cc1n[nH]c2ccc3nc(-c4ccc(C(=O)N(C)CCN(C)C)cc4)c4c(c3c12)CCC(F)(F)C4,K562,"cell growth or viability, resazurin",,72 h,GI50,9.1 µM
CN[C@H](CC(C)C)C(=O)N[C@H]1C(=O)N[C@@H](CC(N)=O)C(=O)N[C@H]2C(=O)N[C@H]3C(=O)N[C@H](C(=O)N[C@H](C(=O)O)c4cc(O)cc(O)c4-c4cc3ccc4O)[C@H](O)c3ccc(c(Cl)c3)Oc3cc2cc(c3O[C@@H]2O[C@H](CO)[C@@H](O)[C@H](O)[C@H]2O[C@H]2C[C@](C)(N)[C@H](O)[C@H](C)O2)Oc2ccc(cc2Cl)[C@H]1O,Staphylococcus epidermidis,"microbial growth, broth dilution",,clinical isolate,MIC90,2 mg/L
CN1CCN(C(=O)c2ccc(-c3nc4ccc5[nH]ncc5c4c4c3CCCC4)cc2)CC1,K562,"cell growth or viability, resazurin",,72 h,GI50,> 10 µM
O=C(CCCCCCC(=O)Nc1ccccc1)NO,OCI-Ly1,"cell growth or viability, ATP luminescence",,"1 µM, 5 days",viability,50.5%
CCCCCCCCCCCCCCCCCCOc1ccccc1CC(=O)OCC[N+]1(C)CCCCC1,HOP-92,"cell growth or viability, SRB",,10 µM,inhibition,109%
CN(C)CCNC(=O)c1ccc(-c2nc3ccc4[nH]ncc4c3c3c2CC(F)(F)CC3)cc1,K562,"cell growth or viability, resazurin",,72 h,GI50,3.1 µM
CC(=O)NC[C@H]1CN(c2ccc(N3CCOCC3)c(F)c2)C(=O)O1,Staphylococcus epidermidis,"microbial growth, broth dilution",,clinical isolate,MIC50,0.5 mg/L
Cc1cc(Nc2nnc(-c3n[nH]c4ccc(C)cc34)s2)cc([N+](=O)[O-])c1,Staphylococcus epidermidis,microbial growth,ATCC12228,,MIC,208 mg/L
CCCCCCCCCCCCCCCCCCOCC(COP(=O)([O-])OCC[N+](C)(C)C)OC (stereo not drawn),HOP-92,"cell growth or viability, SRB",,10 µM,inhibition,40.1%
O=C(NO)c1ccc(CC(=O)N(CCO)c2ccccc2)cc1,OCI-Ly1,"cell growth or viability, ATP luminescence",,"0.5 µM, 5 days",viability,93.8%
C=C[C@]1(C)C[C@@H](OC(=O)CS[C@@H]2C[C@H]3CC[C@@H](C2)N3C)[C@]2(C)[C@H](C)CC[C@]3(CCC(=O)[C@H]32)[C@@H](C)[C@@H]1O,Staphylococcus epidermidis,microbial growth,MRSE,clinical isolate,MIC90,0.0625 mg/L
CN(C)CCNC(=O)c1ccc(-c2nc3ccc4[nH]ncc4c3c3c2CCC3)cc1,K562,"cell growth or viability, resazurin",,72 h,GI50,2.5 µM
CCCCCCCCCCCCCCCCCCOc1cccc(CC(=O)OCC[N+]2(C)CCOCC2)c1,HOP-92,"cell growth or viability, SRB",,10 µM,inhibition,13.9%
O=C(/C=C/c1cccc(C(=O)NO)c1)NO,OCI-Ly1,"cell growth or viability, ATP luminescence",,"1 µM, 5 days",viability,72.5%
O=C(NCCN1CCCC1)c1ccc(-c2nc3ccc4[nH]ncc4c3c3c2CCCC3)cc1,K562,"cell growth or viability, resazurin",,72 h,GI50,2.7 µM
Cc1ccc2[nH]nc(-c3nnc(Nc4ccc(Br)cc4)s3)c2c1,Staphylococcus epidermidis,microbial growth,ATCC12228,,MIC,190 mg/L
CCCCCCCCCCCCCCCCCCOc1ccccc1CC(=O)OCCC[N+](C)(C)C,HOP-62,"cell growth or viability, SRB",,10 µM,inhibition,32.9%
CC[C@H]1OC(=O)[C@H](C)[C@@H](O[C@H]2C[C@@](C)(OC)[C@@H](O)[C@H](C)O2)[C@H](C)[C@@H](O[C@@H]2O[C@H](C)C[C@H](N(C)C)[C@H]2O)[C@](C)(O)C[C@@H](C)/C(=N\OCOCCOC)[C@H](C)[C@@H](O)[C@]1(C)O,Staphylococcus epidermidis,microbial growth,,clinical isolate,MIC90,64 mg/L
Cc1n[nH]c2ccc3nc(-c4ccc(C(=O)NCCN(C)C)cc4)c4c(c3c12)CCC(C)(C)C4,K562,"cell growth or viability, resazurin",,72 h,GI50,6.4 µM
O=C(CCCCCCSc1ccc2ccccc2c1)NO,OCI-Ly1,"cell growth or viability, ATP luminescence",,"1 µM, 5 days",viability,154%
CCCCCCCCCCCCCCCCCCOc1ccccc1CC(=O)OCC[N+](C)(C)C,HOP-92,"cell growth or viability, SRB",,10 µM,inhibition,114%
O=C(NCCCN1CCOCC1)c1ccc(-c2nc3ccc4[nH]ncc4c3c3c2CCCC3)cc1,K562,"cell growth or viability, resazurin",,72 h,GI50,> 10 µM
Cc1ccc2[nH]nc(-c3nnc(Nc4ccc(C(F)(F)F)cc4)s3)c2c1,Staphylococcus epidermidis,microbial growth,ATCC12228,,MIC,123 mg/L
CCCCCCCCCCCCCCCCCCOc1ccc(CC(=O)OCC[N+](CC)(CC)CC)cc1,HOP-62,"cell growth or viability, SRB",,10 µM,inhibition,2.95%
CC1(C)S[C@@H]2[C@H](NC(=O)[C@H](N)c3ccccc3)C(=O)N2[C@H]1C(=O)O,Staphylococcus epidermidis,microbial growth,MRSE,clinical isolate,MIC90,> 128 mg/L
O=C(NCCc1ccccn1)c1ccc(-c2nc3ccc4[nH]ncc4c3c3c2CCCC3)cc1,K562,"cell growth or viability, resazurin",,72 h,GI50,8.4 µM
CC(=O)OC[C@H]1O[C@@H](n2cnc(N)nc2=O)[C@H](OC(C)=O)[C@@H]1OC(C)=O,OCI-Ly1,"cell growth or viability, ATP luminescence",,"0.1 µM, 5 days",viability,177%
COc1c(N2C[C@@H]3CCCN[C@@H]3C2)c(F)cc2c(=O)c(C(=O)O)cn(C3CC3)c12,Staphylococcus epidermidis,"microbial growth, broth dilution",,clinical isolate,MIC90,2 mg/L
